# How the values were obtained:
# [1] = target: T1, Alpha-1A adrenergic receptor (Oryctolagus cuniculus) (UniProt O02824); assay: Efficacy relative to phenylephrine (PE) to constrict tissue containing the alpha-1A adrenergic receptor in rabbit urethra; type: functional, tissue-based
# T1 sequence (whole entry): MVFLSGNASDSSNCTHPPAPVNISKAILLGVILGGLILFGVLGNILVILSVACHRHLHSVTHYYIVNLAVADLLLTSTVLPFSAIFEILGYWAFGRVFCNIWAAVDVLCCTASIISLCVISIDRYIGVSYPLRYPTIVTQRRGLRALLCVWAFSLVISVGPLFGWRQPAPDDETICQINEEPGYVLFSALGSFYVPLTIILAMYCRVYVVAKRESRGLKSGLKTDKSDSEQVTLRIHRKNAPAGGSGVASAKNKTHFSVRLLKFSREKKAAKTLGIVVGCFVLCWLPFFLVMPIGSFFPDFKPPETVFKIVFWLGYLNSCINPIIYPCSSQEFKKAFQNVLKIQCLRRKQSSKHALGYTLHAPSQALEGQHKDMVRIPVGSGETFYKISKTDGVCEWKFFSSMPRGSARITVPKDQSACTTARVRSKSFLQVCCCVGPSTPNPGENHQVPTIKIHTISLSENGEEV
# Procedure, shortened: (§1)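 α1-agonist dose–response curves in isolated tissue: rabbit urethra (α1A), rat spleen (α1B), rat aorta (α1D). Agonist potency and efficacy read from the concentration–response curves.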
# [2] = target: T1, Alpha-1A adrenergic receptor (Oryctolagus cuniculus); assay: Functional agonism of the compounds to constrict tissue containing the alpha-1A adrenergic receptor in rabbit urethra; type: tissue-based; procedure, shortened: as §1
# [3] = target: T2, Alpha-1D adrenergic receptor (Rattus norvegicus, UniProt P23944); assay: In vitro binding affinity towards alpha-1D adrenergic receptor of rat clone in radioligand binding assay
# T2 sequence (P23944 whole entry): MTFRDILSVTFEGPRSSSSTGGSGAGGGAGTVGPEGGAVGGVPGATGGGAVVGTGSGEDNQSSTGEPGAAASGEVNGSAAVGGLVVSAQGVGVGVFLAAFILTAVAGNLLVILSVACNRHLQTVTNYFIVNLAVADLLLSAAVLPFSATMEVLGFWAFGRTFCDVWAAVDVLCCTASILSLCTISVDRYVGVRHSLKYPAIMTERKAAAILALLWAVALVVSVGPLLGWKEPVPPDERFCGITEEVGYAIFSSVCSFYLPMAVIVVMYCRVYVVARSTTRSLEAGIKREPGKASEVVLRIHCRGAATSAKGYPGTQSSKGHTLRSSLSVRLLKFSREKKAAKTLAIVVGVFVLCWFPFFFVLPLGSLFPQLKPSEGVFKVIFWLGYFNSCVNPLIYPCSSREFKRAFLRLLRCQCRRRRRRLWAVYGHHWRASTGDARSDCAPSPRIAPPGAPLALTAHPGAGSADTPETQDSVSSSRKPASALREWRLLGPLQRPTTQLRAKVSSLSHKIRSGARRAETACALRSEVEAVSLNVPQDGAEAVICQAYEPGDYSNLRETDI
# Procedure, shortened: (§2)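 Radioligand binding at α1 subtypes: α1A from rat submaxillary gland, α1B hamster clone, α1D rat clone. Run essentially per an earlier method.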
# [4] = target: T3, Alpha-1B adrenergic receptor (Mesocricetus auratus, UniProt P18841); assay: In vitro binding affinity towards alpha-1B adrenergic receptor of hamster clone in radioligand binding assay; type: single protein; procedure, shortened: as §2
# T3 sequence (P18841 whole entry): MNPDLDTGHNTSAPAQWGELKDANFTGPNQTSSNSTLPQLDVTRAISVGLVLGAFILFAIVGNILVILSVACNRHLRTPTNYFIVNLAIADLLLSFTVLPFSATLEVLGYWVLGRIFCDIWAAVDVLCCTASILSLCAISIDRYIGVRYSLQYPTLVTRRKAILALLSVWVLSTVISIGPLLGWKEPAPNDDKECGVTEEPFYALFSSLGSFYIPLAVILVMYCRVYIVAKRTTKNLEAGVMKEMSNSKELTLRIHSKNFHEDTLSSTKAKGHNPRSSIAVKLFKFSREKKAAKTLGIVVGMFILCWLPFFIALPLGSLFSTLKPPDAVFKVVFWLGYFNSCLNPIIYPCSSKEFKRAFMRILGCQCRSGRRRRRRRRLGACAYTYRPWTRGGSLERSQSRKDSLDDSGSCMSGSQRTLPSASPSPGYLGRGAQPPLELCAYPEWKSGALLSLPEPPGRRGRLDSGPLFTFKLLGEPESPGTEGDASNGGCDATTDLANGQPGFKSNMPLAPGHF
# [5] = target: T4, Alpha-1A adrenergic receptor (Rattus norvegicus, UniProt P43140); assay: In vitro binding affinity towards alpha-1A adrenergic receptor of rat submaxillary gland in radioligand binding assay; procedure, shortened: as §2
# T4 sequence (P43140 whole entry): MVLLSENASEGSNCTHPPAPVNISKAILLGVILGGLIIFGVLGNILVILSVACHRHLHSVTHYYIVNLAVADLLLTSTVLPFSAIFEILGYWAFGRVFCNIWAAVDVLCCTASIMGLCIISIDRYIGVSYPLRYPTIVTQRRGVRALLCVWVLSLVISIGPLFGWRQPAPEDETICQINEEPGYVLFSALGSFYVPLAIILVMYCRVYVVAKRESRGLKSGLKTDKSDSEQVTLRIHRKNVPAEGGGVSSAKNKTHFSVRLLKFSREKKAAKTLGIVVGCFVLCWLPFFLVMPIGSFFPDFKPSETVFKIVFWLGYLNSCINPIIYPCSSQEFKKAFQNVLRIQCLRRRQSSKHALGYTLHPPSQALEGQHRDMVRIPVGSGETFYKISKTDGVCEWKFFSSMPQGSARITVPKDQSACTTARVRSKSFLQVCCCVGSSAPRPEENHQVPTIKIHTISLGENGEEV
# Canis familiaris [6] = assay: Uroselectivity was determined by measuring effective dose required for 20 mmHg increase of mean arterial pressure (MAP) in vivo in dog; type: functional, Canis lupus familiaris, Artery
# Procedure, shortened: (§3)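 Dog model recording intraurethral pressure (IUP) and mean arterial pressure (MAP) simultaneously. Increasing iv doses given, maximal effect of each dose taken. Doses giving a 5 mmHg rise in IUP (ED Δ5) or 20 mmHg rise in MAP (ED Δ20) were calculated, in nmol/kg ± SEM, n ≥ 4 (2 or 3 where footnoted).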
# Canis familiaris [7] = assay: Uroselectivity was determined by measuring effective dose required for 5 mmHg increase of intraurethral pressure (IUP) in vivo in dog; type: functional, Canis lupus familiaris; procedure, shortened: as §3
# [8] = target: Alpha adrenergic receptor 1A and 1B (Rattus norvegicus) (UniProt P15823+P43140); assay: Selectivity is ratio of pKi (binding affinity) of alpha-1B receptor to that of alpha-1A receptor.; type: protein assay
# [9] = target: Alpha adrenergic receptor 1A and 1D (Rattus norvegicus) (UniProt P23944+P43140); assay: Selectivity is ratio of pKi (binding affinity) of Alpha-1D to that of alpha1A; type: protein assay
# Canis familiaris [10] = organism: Canis familiaris; assay: Ratio of MAP ED delta20 to that of IUP ED delta5
# [11] = target: T5, Alpha-2A adrenergic receptor (Homo sapiens, UniProt P08913); assay: In vitro binding affinity towards alpha-2A adrenergic receptor of human clone in radioligand binding assay
# T5 sequence (P08913 whole entry): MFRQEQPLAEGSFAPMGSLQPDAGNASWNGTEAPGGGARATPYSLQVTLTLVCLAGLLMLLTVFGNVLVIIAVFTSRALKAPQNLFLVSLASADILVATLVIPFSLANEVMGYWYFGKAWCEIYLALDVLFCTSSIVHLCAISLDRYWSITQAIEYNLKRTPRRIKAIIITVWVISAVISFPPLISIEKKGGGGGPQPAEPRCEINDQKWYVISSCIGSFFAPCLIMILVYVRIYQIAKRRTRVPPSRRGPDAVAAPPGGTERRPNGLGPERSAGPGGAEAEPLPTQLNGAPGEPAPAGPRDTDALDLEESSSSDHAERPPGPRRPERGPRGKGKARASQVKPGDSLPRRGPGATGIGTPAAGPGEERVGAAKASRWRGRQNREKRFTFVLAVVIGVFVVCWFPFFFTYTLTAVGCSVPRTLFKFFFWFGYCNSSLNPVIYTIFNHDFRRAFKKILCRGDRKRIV
# [12] = target: T6, Alpha-1B adrenergic receptor (Rattus norvegicus) (UniProt P15823); assay: Efficacy relative to phenylephrine (PE) constriction of rat spleen containing alpha-1B adrenergic receptor; type: functional, tissue-based; procedure, shortened: as §1
# T6 sequence (whole entry): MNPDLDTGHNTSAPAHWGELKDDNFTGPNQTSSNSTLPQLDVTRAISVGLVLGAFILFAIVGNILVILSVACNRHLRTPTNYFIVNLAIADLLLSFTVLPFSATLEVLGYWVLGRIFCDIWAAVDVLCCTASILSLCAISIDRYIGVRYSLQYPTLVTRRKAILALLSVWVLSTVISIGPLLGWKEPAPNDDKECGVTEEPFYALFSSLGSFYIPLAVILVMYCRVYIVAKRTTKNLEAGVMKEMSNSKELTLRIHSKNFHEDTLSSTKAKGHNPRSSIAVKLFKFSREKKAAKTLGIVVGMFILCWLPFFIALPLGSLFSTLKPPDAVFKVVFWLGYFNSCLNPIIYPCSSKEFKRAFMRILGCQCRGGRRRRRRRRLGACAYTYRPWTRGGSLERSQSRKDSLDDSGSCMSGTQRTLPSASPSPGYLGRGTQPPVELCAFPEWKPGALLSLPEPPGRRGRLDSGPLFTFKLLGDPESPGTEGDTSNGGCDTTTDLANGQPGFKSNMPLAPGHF
# [13] = target: T7, Alpha-2B adrenergic receptor (Rattus norvegicus, UniProt P19328); assay: In vitro binding affinity towards alpha-2B adrenergic receptor of rat neonatal lung in radioligand binding assay
# T7 sequence (P19328 whole entry): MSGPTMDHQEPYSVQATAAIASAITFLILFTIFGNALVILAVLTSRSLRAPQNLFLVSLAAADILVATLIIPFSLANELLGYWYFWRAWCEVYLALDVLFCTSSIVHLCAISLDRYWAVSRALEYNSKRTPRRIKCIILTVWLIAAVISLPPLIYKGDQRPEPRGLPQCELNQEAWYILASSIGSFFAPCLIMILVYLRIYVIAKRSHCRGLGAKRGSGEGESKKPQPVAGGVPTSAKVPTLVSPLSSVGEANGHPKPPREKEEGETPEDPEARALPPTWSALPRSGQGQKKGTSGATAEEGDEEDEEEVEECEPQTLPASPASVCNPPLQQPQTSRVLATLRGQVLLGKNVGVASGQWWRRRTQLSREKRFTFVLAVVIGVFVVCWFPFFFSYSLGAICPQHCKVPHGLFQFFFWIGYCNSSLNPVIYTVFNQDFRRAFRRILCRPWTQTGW
# [14] = target: T6, Alpha-1B adrenergic receptor (Rattus norvegicus); assay: Functional agonism of the compounds to constrict tissue containing the alpha-1B adrenergic receptor in rat spleen; type: tissue-based
# Procedure, shortened: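 Agonist dose–response curves were run on isolated tissue: rabbit urethra for α1A, rat spleen for α1B, and rat aorta for α1D.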
# [15] = target: T8, Alpha-2A adrenergic receptor (Rattus norvegicus) (UniProt P22909); assay: Efficacy relative to clonidine to constrict tissue containing the alpha-2A adrenergic receptor in rat prostatic vas deferens
# T8 sequence (whole entry): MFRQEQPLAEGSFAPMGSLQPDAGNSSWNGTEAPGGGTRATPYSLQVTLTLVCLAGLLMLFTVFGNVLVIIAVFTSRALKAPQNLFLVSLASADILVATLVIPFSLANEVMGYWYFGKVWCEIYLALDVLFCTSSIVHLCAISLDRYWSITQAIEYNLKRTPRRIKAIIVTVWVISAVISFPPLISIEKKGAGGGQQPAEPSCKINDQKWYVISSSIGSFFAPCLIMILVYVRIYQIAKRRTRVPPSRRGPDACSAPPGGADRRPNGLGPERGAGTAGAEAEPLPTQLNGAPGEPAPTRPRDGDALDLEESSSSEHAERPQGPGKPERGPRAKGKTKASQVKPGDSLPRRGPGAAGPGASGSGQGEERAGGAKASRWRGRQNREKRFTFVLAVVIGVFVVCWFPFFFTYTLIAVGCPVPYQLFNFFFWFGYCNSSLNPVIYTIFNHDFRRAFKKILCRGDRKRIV
Compound,Efficacy [1],pD2 [2],Ki [3],Ki [4],Ki [5],ED delta20 (Canis familiaris [6]),ED delta5 (Canis familiaris [7]),Selectivity [8],Selectivity [9],Ratio (Canis familiaris [10]),Ki [11],Efficacy [12],Ki [13],pD2 [14],Efficacy [15]
CS(=O)(=O)Nc1cccc2c1CCCC2C1=NCCN1 (stereo not given),87%,6.19,4.27 µM,7.41 µM,457 nM,9.2 nM/kg,11.9 nM/kg,20,9,1.1,–,–,–,–,–
CS(=O)(=O)Nc1c(O)ccc2c1CCCC2c1c[nH]cn1 (stereo not given),104%,–,–,–,–,0.16 nM/kg,0.18 nM/kg,–,–,1,44.7 nM,94%,47.9 nM,–,–
COc1ccc(NS(C)(=O)=O)c2c1C(c1c[nH]cn1)CCC2 (stereo not given),57%,4.81,> 10 µM,> 10 µM,–,1850 nM/kg,–,> 6,> 6,2.6,–,26%,–,4.74,–
CS(=O)(=O)Nc1cccc2c1OCCC2c1c[nH]cn1 (stereo not given),88%,–,–,–,–,163.9 nM/kg,–,–,–,–,–,17%,–,–,–
CCS(=O)(=O)Nc1cc(Cl)cc2c1CCCC2c1c[nH]cn1 (stereo not given),–,–,–,> 10 µM,45.7 nM,47.7 nM/kg,19.1 nM/kg,> 217,8,2.5,–,–,–,–,–
CC(=O)Nc1cccc2c1CCCC2c1c[nH]cn1 (stereo not given),70%,–,–,–,–,220 nM/kg,–,–,–,–,–,35%,3020 nM,–,100%
CCS(=O)(=O)Nc1cccc2c1CCC2c1c[nH]cn1 (stereo not given),87%,–,–,–,–,5.6 nM/kg,4.4 nM/kg,–,–,–,–,–,186 nM,–,26%
CCS(=O)(=O)Nc1cccc(Cc2c[nH]cn2)c1,80%,–,0.275 µM,0.891 µM,–,80 nM/kg,12 nM/kg,–,–,–,170 nM,–,977 nM,–,34%
CS(=O)(=O)Nc1cccc2c1CCCC2c1c[nH]cn1 (stereo not given),83%,–,–,–,–,102.3 nM/kg,–,–,–,–,105 nM,–,676 nM,–,62%

# From ChEMBL document CHEMBL1148329, “Synthesis and structure-activity studies on N-[5-(1H-imidazol-4-yl)-5,6,7,8-tetrahydro-1-naphthalenyl]methanesulfonamide, an imidazole-containing alpha(1A)-adrenoceptor agonist” (J Med Chem, 2004)
